# Laboratory results published in ChEMBL document CHEMBL4017532, “Multifunctional Hybrid Compounds Derived from 2-(2,5-Dioxopyrrolidin-1-yl)-3-methoxypropanamides with Anticonvulsant and Antinociceptive Properties” (J Med Chem, 2017).
# The source made the active and inactive calls.
# Columns and labels:
# Mus musculus [1] = test: Anticonvulsant activity in Albino Swiss CD-1 mouse assessed as inhibition of pentylenetetrazole-induced seizures at 100 mg/kg, ip administered up to 0.5 hrs prior to PTZ induction measured after 30 mins relative to control; format: functional; design: scale not given: the % may be the effect or the level left
# Mus musculus [2] = test: Antinociceptive activity in Albino Swiss CD-1 mouse assessed as inhibition of formalin-induced inflammatory pain response administered ip 30 mins before formalin injection measured after 15 to 30 mins; format: functional; conditions: Swiss CD-1, ip
# Procedure, shortened: (§1)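 Male CD-1 mice were given test agents ip 30 min before subcutaneous intraplantar formalin. Doses were 12.5, 25 or 50 mg/kg, or 100, 150 or 200 mg/kg for the reference. Vehicle was 1% Tween 80 at 10 mL/kg. Paw licking time was recorded in phase I (0–5 min) and phase II (15–30 min). Data are mean ± SEM of 8–10 mice, by Dunnett's test. ED50 was obtained by log-probit analysis with 95% confidence limits.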
# Mus musculus [3] = test: Antinociceptive activity in Albino Swiss CD-1 mouse assessed as inhibition of formalin-induced neurogenic pain response administered ip 30 mins before formalin injection measured up to 5 mins; format: functional; conditions: Swiss CD-1, ip; procedure, shortened: as §1
# Mus musculus [4] = test: Antiallodynic activity in oxaliplatin-induced Albino Swiss CD-1 mouse model of peripheral neuropathy assessed as elevation in pain sensitivity threshold at 25 mg/kg, ip administered 30 mins prior to oxaliplatin challenge relative to control; format: functional
# Procedure, shortened: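 Male CD-1 mice, 18–25 g, that had developed oxaliplatin-induced tactile allodynia were dosed ip 30 min before testing. Doses were 25, 50 or 100 mg/kg, or 50, 100 or 150 mg/kg for the reference. Vehicle was 1% aqueous Tween 80. Paw-withdrawal force was measured by von Frey filaments. Data are mean ± SEM, analysed by repeated-measures ANOVA with Dunnett's test against oxaliplatin plus vehicle mice.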
# Mus musculus [5] = test: Antiallodynic activity in oxaliplatin-induced Albino Swiss CD-1 mouse model of peripheral neuropathy assessed as elevation in pain sensitivity threshold at […], ip administered 30 mins prior to oxaliplatin challenge relative to control; format: functional
# [6] = biological target: GABA-A receptor; alpha-1/beta-2/gamma-2 (Homo sapiens) (UniProt P14867+P47870+P18507); test: Displacement of [3H]muscimol from human GABAalpha1beta2gamma2 receptor expressed in CHO cells at 100 uM after 30 mins by liquid scintillation counting; format: cell-based
# Procedure, shortened: (§2)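 Radioligand binding was run as a contract service. Percent inhibition of specific labelled-ligand binding was measured at 100 μM test compound, or 200 μM for hERG.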
# Mus musculus [7] = test: Analgesic activity in Albino Swiss CD-1 mouse assessed as increase in pain response latency administered at 150 mg/kg, ip treated up to 90 mins prior to tet by hot plate assay; format: functional, organism-based
# Procedure, shortened: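 Male CD-1 mice, 18–25 g, 6–12 per group, given test agents as 1% aqueous Tween 80 suspension ip. Doses were 50, 100 or 150 mg/kg, with morphine hydrochloride at 4 mg/kg as reference. Mice were placed on the hot plate 15, 30, 45, 60 and 90 min after dosing, and latency to pain reaction was recorded.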
# Rattus norvegicus = species on record: Rattus norvegicus; test: Displacement of [3H]nitrendipine from L-type calcium channel dihydropyridine binding site in rat cerebral cortex at 100 uM by liquid scintillation spectrometry; procedure, shortened: as §2
# Mus musculus [8] = test: Toxicity in Albino Swiss CD-1 mouse assessed as motor coordination impairment at 50 to 150 mg/kg, ip by rotarod test; format: organism-based; conditions: in vivo
# Mus musculus [9] = test: Anticonvulsant activity in Albino Swiss CD-1 mouse assessed as inhibition of pentylenetetrazole-induced seizures by measuring time to peak effect at 100 mg/kg, ip administered up to 2 hrs prior to PTZ induction measured for 30 mins; format: functional
smiles,measurement,setting,value
COCC(C(=O)N1CCN(c2ccc(C(F)(F)F)cc2)CC1)N1C(=O)CCC1=O (stereo not given),Activity,Mus musculus [1],75%
same,ED50,Mus musculus [2],5.1 mg/kg
same,ED50,Mus musculus [3],26 mg/kg
same,Activity,Mus musculus [4],112.6%
same,Activity,Mus musculus [5],122%
same,inhibition,[6],inactive
same,Activity,Mus musculus [7],inactive
same,inhibition,Rattus norvegicus,inactive
same,Activity,Mus musculus [8],Non-Toxic
same,Time,Mus musculus [9],0.5 h
